# Measurements published in ChEMBL document CHEMBL4689842, “EUbOPEN Chemogenomics Library wave 1” (2021).
# Tests used:
# Assay type in all cases: toxicity, cell-based
# HEK-293T = assay: Incucyte cell viability with HEK293T; settings: human, 10 µM, compound concentration 10 uM; further: filed as whole numbers so only -1 and 0 and 1 occur
# U2OS = assay: Incucyte cell viability with U2OS; settings: human, 10 µM, compound concentration 10 uM; further: filed as whole numbers so only -1 and 0 and 1 occur
# Fibroblast = assay: Multiplex assay against human fibroblast
# Procedure, shortened: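 Cells stained live at seeding with Hoechst33342, BioTracker Green Microtubule Cytoskeleton Dye, MitoTracker Red and Annexin V Alexa Fluor 680 were imaged on a CQ1 microscope at 37°C and 5% CO2 after compound addition. Their classification by CellPathfinder machine-learning gating ran from Hoechst high-intensity objects versus normal cells, to healthy, pyknosed or fragmented nuclei among normal cells, to mitotic or apoptotic among pyknosed cells. Tubulin, mitochondrial-mass and membrane-permeability phenotypes are per cents of healthy-nucleus cells.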
# [1] = 6 h, replicate number 1, timepoint 6 hours
# [2] = 12 h, replicate number 1, timepoint 12 hours
# [3] = 18 h, replicate number 1, timepoint 18 hours
# [4] = 24 h, replicate number 1, timepoint 24 hours
# [5] = 12 h, 1 µM, compound concentration 1 uM, replicate 1
# [6] = 12 h, 1 µM, compound concentration 1 uM, replicate 2
# [7] = 12 h, 10 µM, compound concentration 10 uM, replicate 1
# [8] = 12 h, 10 µM, compound concentration 10 uM, replicate 2
# [9] = 24 h, 1 µM, compound concentration 1 uM, replicate 1
# [10] = 24 h, 1 µM, compound concentration 1 uM, replicate 2
# [11] = 24 h, 10 µM, compound concentration 10 uM, replicate 1
# [12] = 24 h, 10 µM, compound concentration 10 uM, replicate 2
# [13] = 48 h, 1 µM, compound concentration 1 uM, replicate 1
# [14] = 48 h, 1 µM, compound concentration 1 uM, replicate 2
# [15] = 48 h, 10 µM, compound concentration 10 uM, replicate 1
# [16] = 48 h, 10 µM, compound concentration 10 uM, replicate 2
smiles,measurement,setting,value
CC(C)[C@H](CO)Nc1nc(Nc2cccc(Cl)c2)c2ncn(C(C)C)c2n1 [PURVALANOLA],Growth Rate,HEK-293T; [1],0
same,Growth Rate,HEK-293T; [2],0
same,Growth Rate,HEK-293T; [3],0
same,Growth Rate,HEK-293T; [4],0
same,Growth Rate,U2OS; [1],0
same,Growth Rate,U2OS; [2],0
same,Growth Rate,U2OS; [3],0
same,Growth Rate,U2OS; [4],0
same,Population Apoptotic (%),Fibroblast; [5],65%
same,Population Fragmented Nuclei (%),Fibroblast; [5],30%
same,Population Healthy Nuclei (%),Fibroblast; [5],39%
same,Population Hoechst High Intensity Objects (%),Fibroblast; [5],17%
same,Population Membrane Permeable-Phenotype (%),Fibroblast; [5],20%
same,Population Mitochondria Different-Phenotype (%),Fibroblast; [5],7%
same,Population Mitotic Cells (%),Fibroblast; [5],35%
same,Population Normal (%),Fibroblast; [5],82%
same,Population Pyknosed Nuclei (%),Fibroblast; [5],30%
same,Population Tubulin-Different-Phenotype (%),Fibroblast; [5],48%
same,Total Cell Count,Fibroblast; [5],241
same,Population Apoptotic (%),Fibroblast; [6],50%
same,Population Fragmented Nuclei (%),Fibroblast; [6],8%
same,Population Healthy Nuclei (%),Fibroblast; [6],88%
same,Population Hoechst High Intensity Objects (%),Fibroblast; [6],10%
same,Population Membrane Permeable-Phenotype (%),Fibroblast; [6],7%
same,Population Mitochondria Different-Phenotype (%),Fibroblast; [6],21%
same,Population Mitotic Cells (%),Fibroblast; [6],50%
same,Population Normal (%),Fibroblast; [6],89%
same,Population Pyknosed Nuclei (%),Fibroblast; [6],3%
same,Population Tubulin-Different-Phenotype (%),Fibroblast; [6],15%
same,Total Cell Count,Fibroblast; [6],111
same,Population Apoptotic (%),Fibroblast; [7],65%
same,Population Fragmented Nuclei (%),Fibroblast; [7],24%
same,Population Healthy Nuclei (%),Fibroblast; [7],38%
same,Population Hoechst High Intensity Objects (%),Fibroblast; [7],17%
same,Population Membrane Permeable-Phenotype (%),Fibroblast; [7],10%
same,Population Mitochondria Different-Phenotype (%),Fibroblast; [7],54%
same,Population Mitotic Cells (%),Fibroblast; [7],34%
same,Population Normal (%),Fibroblast; [7],82%
same,Population Pyknosed Nuclei (%),Fibroblast; [7],36%
same,Population Tubulin-Different-Phenotype (%),Fibroblast; [7],95%
same,Total Cell Count,Fibroblast; [7],143
same,Population Apoptotic (%),Fibroblast; [8],83%
same,Population Fragmented Nuclei (%),Fibroblast; [8],13%
same,Population Healthy Nuclei (%),Fibroblast; [8],79%
same,Population Hoechst High Intensity Objects (%),Fibroblast; [8],7%
same,Population Membrane Permeable-Phenotype (%),Fibroblast; [8],23%
same,Population Mitochondria Different-Phenotype (%),Fibroblast; [8],95%
same,Population Mitotic Cells (%),Fibroblast; [8],16%
same,Population Normal (%),Fibroblast; [8],92%
same,Population Pyknosed Nuclei (%),Fibroblast; [8],6%
same,Population Tubulin-Different-Phenotype (%),Fibroblast; [8],98%
same,Total Cell Count,Fibroblast; [8],66
same,Population Apoptotic (%),Fibroblast; [9],48%
same,Population Fragmented Nuclei (%),Fibroblast; [9],32%
same,Population Healthy Nuclei (%),Fibroblast; [9],49%
same,Population Hoechst High Intensity Objects (%),Fibroblast; [9],18%
same,Population Membrane Permeable-Phenotype (%),Fibroblast; [9],24%
same,Population Mitochondria Different-Phenotype (%),Fibroblast; [9],7%
same,Population Mitotic Cells (%),Fibroblast; [9],51%
same,Population Normal (%),Fibroblast; [9],81%
same,Population Pyknosed Nuclei (%),Fibroblast; [9],18%
same,Population Tubulin-Different-Phenotype (%),Fibroblast; [9],60%
same,Total Cell Count,Fibroblast; [9],248
same,Population Apoptotic (%),Fibroblast; [10],60%
same,Population Fragmented Nuclei (%),Fibroblast; [10],8%
same,Population Healthy Nuclei (%),Fibroblast; [10],83%
same,Population Hoechst High Intensity Objects (%),Fibroblast; [10],6%
same,Population Membrane Permeable-Phenotype (%),Fibroblast; [10],5%
same,Population Mitochondria Different-Phenotype (%),Fibroblast; [10],23%
same,Population Mitotic Cells (%),Fibroblast; [10],40%
same,Population Normal (%),Fibroblast; [10],93%
same,Population Pyknosed Nuclei (%),Fibroblast; [10],8%
same,Population Tubulin-Different-Phenotype (%),Fibroblast; [10],9%
same,Total Cell Count,Fibroblast; [10],157
same,Population Apoptotic (%),Fibroblast; [11],72%
same,Population Fragmented Nuclei (%),Fibroblast; [11],26%
same,Population Healthy Nuclei (%),Fibroblast; [11],47%
same,Population Hoechst High Intensity Objects (%),Fibroblast; [11],20%
same,Population Membrane Permeable-Phenotype (%),Fibroblast; [11],16%
same,Population Mitochondria Different-Phenotype (%),Fibroblast; [11],63%
same,Population Mitotic Cells (%),Fibroblast; [11],27%
same,Population Normal (%),Fibroblast; [11],79%
same,Population Pyknosed Nuclei (%),Fibroblast; [11],25%
same,Population Tubulin-Different-Phenotype (%),Fibroblast; [11],94%
same,Total Cell Count,Fibroblast; [11],145
same,Population Apoptotic (%),Fibroblast; [12],80%
same,Population Fragmented Nuclei (%),Fibroblast; [12],16%
same,Population Healthy Nuclei (%),Fibroblast; [12],65%
same,Population Hoechst High Intensity Objects (%),Fibroblast; [12],8%
same,Population Membrane Permeable-Phenotype (%),Fibroblast; [12],50%
same,Population Mitochondria Different-Phenotype (%),Fibroblast; [12],100%
same,Population Mitotic Cells (%),Fibroblast; [12],20%
same,Population Normal (%),Fibroblast; [12],91%
same,Population Pyknosed Nuclei (%),Fibroblast; [12],17%
same,Population Tubulin-Different-Phenotype (%),Fibroblast; [12],100%
same,Total Cell Count,Fibroblast; [12],66
same,Population Apoptotic (%),Fibroblast; [13],60%
same,Population Fragmented Nuclei (%),Fibroblast; [13],39%
same,Population Healthy Nuclei (%),Fibroblast; [13],51%
same,Population Hoechst High Intensity Objects (%),Fibroblast; [13],19%
same,Population Membrane Permeable-Phenotype (%),Fibroblast; [13],23%
same,Population Mitochondria Different-Phenotype (%),Fibroblast; [13],4%
same,Population Mitotic Cells (%),Fibroblast; [13],40%
same,Population Normal (%),Fibroblast; [13],80%
same,Population Pyknosed Nuclei (%),Fibroblast; [13],9%
same,Population Tubulin-Different-Phenotype (%),Fibroblast; [13],49%
same,Total Cell Count,Fibroblast; [13],203
same,Population Apoptotic (%),Fibroblast; [14],50%
same,Population Fragmented Nuclei (%),Fibroblast; [14],23%
same,Population Healthy Nuclei (%),Fibroblast; [14],73%
same,Population Hoechst High Intensity Objects (%),Fibroblast; [14],8%
same,Population Membrane Permeable-Phenotype (%),Fibroblast; [14],16%
same,Population Mitochondria Different-Phenotype (%),Fibroblast; [14],0%
same,Population Mitotic Cells (%),Fibroblast; [14],50%
same,Population Normal (%),Fibroblast; [14],91%
same,Population Pyknosed Nuclei (%),Fibroblast; [14],2%
same,Population Tubulin-Different-Phenotype (%),Fibroblast; [14],34%
same,Total Cell Count,Fibroblast; [14],74
same,Population Apoptotic (%),Fibroblast; [15],85%
same,Population Fragmented Nuclei (%),Fibroblast; [15],32%
same,Population Healthy Nuclei (%),Fibroblast; [15],49%
same,Population Hoechst High Intensity Objects (%),Fibroblast; [15],17%
same,Population Membrane Permeable-Phenotype (%),Fibroblast; [15],11%
same,Population Mitochondria Different-Phenotype (%),Fibroblast; [15],79%
same,Population Mitotic Cells (%),Fibroblast; [15],15%
same,Population Normal (%),Fibroblast; [15],82%
same,Population Pyknosed Nuclei (%),Fibroblast; [15],18%
same,Population Tubulin-Different-Phenotype (%),Fibroblast; [15],92%
same,Total Cell Count,Fibroblast; [15],131
same,Population Apoptotic (%),Fibroblast; [16],50%
same,Population Fragmented Nuclei (%),Fibroblast; [16],37%
same,Population Healthy Nuclei (%),Fibroblast; [16],60%
same,Population Hoechst High Intensity Objects (%),Fibroblast; [16],18%
same,Population Membrane Permeable-Phenotype (%),Fibroblast; [16],7%
same,Population Mitochondria Different-Phenotype (%),Fibroblast; [16],59%
same,Population Mitotic Cells (%),Fibroblast; [16],50%
same,Population Normal (%),Fibroblast; [16],81%
same,Population Pyknosed Nuclei (%),Fibroblast; [16],2%
same,Population Tubulin-Different-Phenotype (%),Fibroblast; [16],96%
same,Total Cell Count,Fibroblast; [16],117
